This note sets out measurements from ChEMBL document CHEMBL1129733, “Aminoacetyl moiety as a potential surrogate for diacylhydrazine group of SC-51089, a potent PGE2 antagonist, and its analogs” (J Med Chem, 1996).

What is called ED50 is the dose that gives a 50% effect, or the effect in half of the subjects. A high value points to weaker potency.

The structures appear in SMILES notation.

One assay is filed under the species Mus musculus. Briefly: Antinociceptive activity in mouse by using phenylbenzoquinone writing assay. Type of assay: functional. The method in brief: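 Mice given test compound at an initial screening dose of 30 mg/kg. ED50 determined only for compounds producing a response in seven of ten animals, with 95% confidence limits (p < 0.05).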
Assay [1] addresses Prostaglandin E2 receptor EP1 (Cavia porcellus). Put plainly: PGE-2 (EP1 subtype) antagonistic activity as PGE2-stimulated guinea pig ileum muscle strip assay. To be noted: read-out: pA2 (converted).

Regarding `O=C(CCc1ccncc1)NNC(=O)N1Cc2ccccc2Oc2ccc(Cl)cc21`, in the assay filed under Mus musculus, the ED50 was found to be 6.8 mg/kg. In assay [1], the Kb is 316 nM.
For `CCS(=O)(=O)CCC(=O)NNC(=O)N1Cc2ccccc2Oc2ccc(Cl)cc21`, in that order: 7.4 mg/kg and 1580 nM.
For `O=C(NNC(=O)C(F)(F)C(O)c1ccccn1)N1Cc2ccccc2Oc2ccc(Cl)cc21` (stereo not drawn), in that order: 9.1 mg/kg and 31.6 nM.
Turning to `CCS(=O)(=O)CCC(=O)CNC(=O)N1Cc2ccccc2Oc2ccc(Cl)cc21`, in assay [1], the Kb was 2510 nM.
On the same count and under the same terms, then `O=C(CCc1ccncc1)NCC(=O)N1Cc2ccccc2Oc2ccc(Cl)cc21`, with 2000 nM; and `CCS(=O)(=O)CCC(=O)NCC(=O)N1Cc2ccccc2Oc2ccc(Cl)cc21`, with 2000 nM.
The compound `O=C(CNC(=O)C(F)(F)C(O)c1ccccn1)N1Cc2ccccc2Oc2ccc(Cl)cc21` (stereo not drawn) displayed an ED50 in the assay listed under Mus musculus of 8.1 mg/kg.
For `O=C(CCSCc1ccco1)CNC(=O)N1Cc2ccccc2Oc2ccc(Cl)cc21`, the Kb in assay [1] is 63.1 nM.
For `O=C(CCSCc1ccco1)NNC(=O)N1Cc2ccccc2Oc2ccc(Cl)cc21`, in the assay filed under Mus musculus, it took a dose of 0.9 mg/kg to reach the 50% effect level (ED50).
Take `O=C(CCSCc1ccco1)NCC(=O)N1Cc2ccccc2Oc2ccc(Cl)cc21`: in assay [1], the Kb is 39.8 nM.
